Assay outcomes from PubChem.
LEDGF integ inh – blocks HIV-1 LEDGF/p75-dependent DNA integration; TR-FRET IN-LEDGF/p75 DNA integration, Eu/Cy5; AID 743269; 370,000 compounds, 0.64% hits; inhibition, % at 3.7 µM;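 active = inhibition above the screen-wide mean plus 3 SD, cut at about 13% in these data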;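 note: signal is the Cy5 over europium emission ratio at 671 and 618 nm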
UHRF1 MBD2 ctr – human UHRF1 methylated DNA binding inhibitors; Q96T88; UHRF1 binding to methylated oligo, TR-FRET; inhibition, % at 4.4 µM; 370,000 compounds, 0.75% hits; in the data active = inhibition above about 21%;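 note: UHRF1 SRA domain binding a hemimethylated CpG hairpin DNA probe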
TDP2 absorb – blocks human TDP2 phosphodiesterase activity. O95551. recombinant TDP2, T5PNP hydrolysis, p-nitrophenol absorbance 415 nm. inhibition, % at 12.8 µM. 370,000 compounds, 0.34% hits. AID 720702;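 active = inhibition above the mean of all tested compounds plus 3 SD, set per campaign, cut at about 25% in these data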
Target sequence (O95551 whole entry, looked up): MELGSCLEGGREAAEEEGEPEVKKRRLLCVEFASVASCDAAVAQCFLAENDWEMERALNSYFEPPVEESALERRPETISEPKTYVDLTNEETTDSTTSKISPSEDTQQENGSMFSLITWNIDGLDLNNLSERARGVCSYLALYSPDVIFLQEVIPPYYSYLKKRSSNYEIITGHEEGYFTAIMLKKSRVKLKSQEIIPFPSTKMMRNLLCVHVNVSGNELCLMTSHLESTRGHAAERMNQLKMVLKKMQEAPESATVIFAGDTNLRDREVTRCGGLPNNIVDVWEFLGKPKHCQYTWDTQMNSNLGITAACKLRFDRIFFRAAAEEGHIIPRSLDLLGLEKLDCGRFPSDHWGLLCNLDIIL
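test system = human TDP2 enzyme | input = TDP2 enzyme at 120 nM final | medium = 50 mM Tris-HCl pH 7.5 with Mg2+, KCl, DTT, BSA | also added = T5PNP substrate, 5 mM | times = 2 h at 37 °C | technique = epi absorbance | benchmarks = high control without enzyme, low control DMSO plus TDP2 | replication = each compound tested once, singlicate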
ASAP1 GAP inh – ASAP1 ArfGAP inhibition; Q9ULH1; ASAP1-stimulated ARF1 GTP hydrolysis, GDP FP detection; inhibition, % at 16.5 µM; 360,000 compounds, 0.19% hits; AID 624377; in the data active = inhibition above about 25%
MBD2 DNA inh – blocks human MBD2 binding to methylated DNA | TR-FRET, MBD2 binding to methylated oligonucleotide | 370,000 compounds, 0.31% hits | Q9UBB5 | inhibition, % at 4.4 µM; in the data active = inhibition above about 13%
ARFGAP1 inhibitor – inhibitors of rat ARFGAP1 | Q62848 | Arfgap1-stimulated ARF1 GTP hydrolysis, GDP FP detection | inhibition, % at 16.5 µM | 360,000 compounds, 0.26% hits;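 active = inhibition above a per-plate limit, mean inhibition of low control wells plus 3 SD, cut at about 25% in these data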
Target sequence (Q62848 1-136 limits assumed): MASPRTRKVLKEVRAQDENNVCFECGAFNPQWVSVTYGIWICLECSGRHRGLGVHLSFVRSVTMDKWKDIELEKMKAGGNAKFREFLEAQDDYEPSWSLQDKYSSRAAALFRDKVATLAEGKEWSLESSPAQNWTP
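Material: rat Arfgap1 catalytic domain, aa 1-136; also added: human ARF1(Δ1-17)-GTP substrate; compound dosing: one concentration, 16.5 µM, DMSO 1.26%; incubation: GTP hydrolysis reaction 2 h at 25 °C; measured by: Tracer-displacement fluorescence polarization with EDTA stop, 620/688 nm; evaluation: % inhibition from polarization; repeats: one replicate per compound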
ASAP1 GAP conf – confirmation of human ASAP1 inhibitors; 620 compounds, 37% hits; inhibition, % at 16.5 µM; shares compounds with ASAP1 GAP inh; ASAP1-stimulated Arf1 GTPase, GDP fluorescence polarization;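 active = mean inhibition over triplicates exceeds the hit threshold derived for the earlier primary screening run, cut at about 25% in these data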
Each line names hits and unclear results; the compound was inactive in the other large screens (follow-up assays come after a bar, where shown); ! = not active in a repeat. Only some compounds are listed: those with a hit (about 2% of all), similar ones and a draw of the others.

O=C(CSc1nnc(-c2ccccn2)n1-c1ccccc1)Nc1ccccc1-c1ccccc1	none (no result: ASAP1 GAP inh, ARFGAP1 inhibitor)
Oc1ccc(-c2nnc(-c3ccc(O)cc3)nn2)cc1	none
O=C(NCCc1ccccc1F)c1cc2ccccn2n1	none (no result: ASAP1 GAP inh, ARFGAP1 inhibitor)
COc1cc2c(cc1NC(=O)CSc1nnc(-c3ccccn3)n1-c1ccccc1)oc1ccccc12	none (no result: ASAP1 GAP inh, ARFGAP1 inhibitor)
CCCCCCCCN1C(=O)[C@@H](CC(=O)N2CCN(C(=O)OCC)CC2)C[C@@]2(C(=O)OC)C1=C[C@H](C(C)C)O[C@@H]2C1CC1	none (no result: ASAP1 GAP inh, ARFGAP1 inhibitor)
Clc1ccc(SCc2cc(N3CCOCC3)nc(-c3ccccn3)n2)cc1	none
CC(=O)N(C)c1ccc(NC(=O)Nc2ccc(C)c(C)c2)cc1	ASAP1 GAP inh 26.6 | ASAP1 GAP conf inactive
CCC(=O)Nc1ccc2c(c1)nc(CCN1CCC(C)CC1)n2C	none
Cc1cccc(-c2cccc3c4c([nH]c23)[C@@H]2C[C@H]3[C@@H](C(=O)N2CC4)[C@H](C)ON3C)c1	none (no result: ASAP1 GAP inh, ARFGAP1 inhibitor)
C#Cc1cccc(OCC(C)CN2CCC(C(O)(c3ccccc3)c3ccccc3)CC2)c1 (centres undefined)	none (no result: ASAP1 GAP inh, ARFGAP1 inhibitor)
CCOC(=O)N1CCN(C(=O)C[C@H]2C(=O)N(Cc3ccc(OC)cc3)C3=CCCCC[C@@]32C(=O)OC)CC1	none (no result: ASAP1 GAP inh, ARFGAP1 inhibitor)
OC[C@@H]1CN(Cc2ccc(-c3ccccc3)cc2)C[C@H](n2cnc3c(Nc4ccccc4)ncnc32)O1	ASAP1 GAP inh 26 | ASAP1 GAP conf inactive
Cc1ccc(C2=NC(=O)/C(=C/c3cc(O)c(O)c(Br)c3)S2)cc1	LEDGF integ inh 89, UHRF1 MBD2 ctr 50, ASAP1 GAP inh 30, MBD2 DNA inh 38 | ASAP1 GAP conf 69
COc1nnc(-c2ccc(N3CCOCC3)c(NC(C)=O)c2)c2ccccc12	none
C=CCN1[C@H](Cc2ccccc2)COc2cccc(N3CCSCC3)c2S1(=O)=O	none (no result: ASAP1 GAP inh, ARFGAP1 inhibitor)
Cc1cc(C)c2cccc(N)c2n1	none
O=C(Nc1c(-c2ccc(C(F)(F)F)cc2)nc2ncccn12)c1ccccc1	none (no result: ASAP1 GAP inh, ARFGAP1 inhibitor)
COc1cc2c(C#N)c(N3CCCC3)nc(N)c2c(N)n1	ASAP1 GAP inh 43! | ASAP1 GAP conf inactive
CC(=O)Nc1ccc(N2C(=O)CSC2c2c(F)cccc2Cl)cc1 (centres undefined)	ASAP1 GAP inh 27 | ASAP1 GAP conf inactive
COc1ccc(NS(=O)(=O)c2ccc(NC(=S)NC(=O)C(C)C)cc2)cc1	ASAP1 GAP inh 31 | ASAP1 GAP conf inactive
COc1ccc(NC(=O)c2ccc(-c3ccccc3C(F)(F)F)o2)cc1	ASAP1 GAP inh 25.9 | ASAP1 GAP conf inactive
COc1ccc(C(=O)NCC2(c3ccccc3)CCOCC2)cc1[N+](=O)[O-]	none
CC1=CC2=NC(=O)/C(=C\c3ccc(-c4ccc(Cl)cc4)o3)C(=N)N2O1	ASAP1 GAP inh 30 | ASAP1 GAP conf 87
COc1cccc(NC(=O)CN(C)C(=O)c2ccc(N3CCCCC3)c([N+](=O)[O-])c2)c1	ASAP1 GAP inh 25.2 | ASAP1 GAP conf inactive
Cc1cc([N+](=O)[O-])c(C)cc1-c1ccc(/C=N/NC(=O)c2cccnc2)o1	ASAP1 GAP inh 25 | ASAP1 GAP conf inactive
COc1cccc(/C=C2\CC3(OC(=O)C4CCCCC4)CCCN2C3)c1 (centres undefined)	none (no result: ASAP1 GAP inh, ARFGAP1 inhibitor)
COc1ccccc1Oc1cc(F)nc(N)n1	ASAP1 GAP inh 26 | ASAP1 GAP conf inactive
NC(=S)NN=C1c2cc(OCCN3CCOCC3)ccc2-c2ccc(OCCN3CCOCC3)cc21	ASAP1 GAP inh 25 | ASAP1 GAP conf inactive
CN(CCO)c1ccc2c(c1)Oc1ccccc1CN(Cc1cn(Cc3ccc(C(F)(F)F)cc3)nn1)S2(=O)=O	none (no result: ASAP1 GAP inh, ARFGAP1 inhibitor)
Cc1ccc(NC(=O)CN2C(=O)S/C(=C\c3cc(Cl)c(OCC(=O)O)c(Cl)c3)C2=O)cc1	ASAP1 GAP inh 64.8, ARFGAP1 inhibitor 37.2 | ASAP1 GAP conf 75.0
O=C(CCCN1C(=O)/C(=C/c2ccc(F)cc2)SC1=S)NCCCn1ccnc1	ASAP1 GAP inh 26 | ASAP1 GAP conf inactive
COc1ccccc1NC(=O)Cn1nnc(-c2ccccc2NC(=O)c2ccco2)n1	ASAP1 GAP inh 28 | ASAP1 GAP conf inactive
O=C(C1CCCN(Cc2ccccc2[N+](=O)[O-])C1)N1CCCC1 (centres undefined)	ASAP1 GAP inh 27 | ASAP1 GAP conf inactive
